What was measured:
[1] = target: T1, FAAH prepared from rat brain homogenates (Rattus norvegicus, UniProt P97612); assay: In vitro rat FAAH radiometric assay; format: biochemical; details: read-out: r-FAAH IC50; rat brain homogenate, mean ± SEM (n=3)
T1 sequence (P97612 1-579): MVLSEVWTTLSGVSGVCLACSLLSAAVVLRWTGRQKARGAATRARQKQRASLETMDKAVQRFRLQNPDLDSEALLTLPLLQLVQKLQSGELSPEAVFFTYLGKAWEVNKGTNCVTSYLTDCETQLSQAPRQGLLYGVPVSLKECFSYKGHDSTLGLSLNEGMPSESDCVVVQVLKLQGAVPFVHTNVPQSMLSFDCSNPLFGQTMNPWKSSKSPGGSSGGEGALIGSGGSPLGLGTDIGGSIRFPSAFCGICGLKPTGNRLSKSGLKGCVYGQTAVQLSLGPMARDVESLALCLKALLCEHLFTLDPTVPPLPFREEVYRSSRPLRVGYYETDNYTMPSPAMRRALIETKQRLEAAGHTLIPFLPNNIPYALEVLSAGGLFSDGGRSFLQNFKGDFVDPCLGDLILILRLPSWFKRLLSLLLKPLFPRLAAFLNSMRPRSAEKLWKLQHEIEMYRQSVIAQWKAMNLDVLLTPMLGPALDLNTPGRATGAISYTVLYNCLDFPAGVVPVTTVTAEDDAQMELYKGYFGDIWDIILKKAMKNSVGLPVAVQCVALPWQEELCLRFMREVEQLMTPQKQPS

[2] = In vitro rat plasma stability assay; format: in vitro ADME; details: 37 °C, 1.0 μM
Summary of the method: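 Test compound at 1.0 µM final was incubated at 37 °C in rat plasma (prewarmed 30 min) containing 10% DMSO. Samples at 0, 30, 60, 120, 240, 360 and 420 min were quenched in cold CH3CN with 200 nM warfarin internal standard and centrifuged. Supernatant was quantified by LC-MS/MS (MRM). Internal-standard-normalised response was plotted over time. Run in triplicate.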

[3] = In vitro mouse liver microsomes; format: in vitro ADME; details: 5 μM compound, mean of three determinations
Summary of the method: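 Test compound at 5 µM (0.1% DMSO) was preincubated 15 min with 1.25 mg/mL mouse liver microsomes in 100 mM Tris-HCl pH 7.4. At time zero, NADP 1 mM, G6P 20 mM, MgCl2 2 mM and G6P dehydrogenase 2 Units were added; shaken at 37 °C. Samples at 0–60 min were quenched in acetonitrile with warfarin internal standard and analysed by LC-MS/MS (MRM). A no-cofactor control was sampled at the end.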

[4] = Aqueous kinetic solubility assay; format: physicochemical; details: Phosphate buffered saline, pH 7.4, single determination
Summary of the method: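 Test compound from a 10 mM DMSO stock was added to PBS pH 7.4 at a target 250 µM (2.5% DMSO final). Shaken 24 h at 25 °C, then centrifuged. Supernatant was analysed by UPLC/MS with UV at 215 nm. Solubility = peak-area ratio against a 250 µM reference in 1:1 CH3CN-H2O × reference concentration × dilution factor.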

[5] = target: T2, human FAAH-1 (Homo sapiens, UniProt O00519); assay: In vitro human FAAH fluorescent assay; format: biochemical; details: h-FAAH-1 vs r-FAAH
T2 sequence (O00519 1-579): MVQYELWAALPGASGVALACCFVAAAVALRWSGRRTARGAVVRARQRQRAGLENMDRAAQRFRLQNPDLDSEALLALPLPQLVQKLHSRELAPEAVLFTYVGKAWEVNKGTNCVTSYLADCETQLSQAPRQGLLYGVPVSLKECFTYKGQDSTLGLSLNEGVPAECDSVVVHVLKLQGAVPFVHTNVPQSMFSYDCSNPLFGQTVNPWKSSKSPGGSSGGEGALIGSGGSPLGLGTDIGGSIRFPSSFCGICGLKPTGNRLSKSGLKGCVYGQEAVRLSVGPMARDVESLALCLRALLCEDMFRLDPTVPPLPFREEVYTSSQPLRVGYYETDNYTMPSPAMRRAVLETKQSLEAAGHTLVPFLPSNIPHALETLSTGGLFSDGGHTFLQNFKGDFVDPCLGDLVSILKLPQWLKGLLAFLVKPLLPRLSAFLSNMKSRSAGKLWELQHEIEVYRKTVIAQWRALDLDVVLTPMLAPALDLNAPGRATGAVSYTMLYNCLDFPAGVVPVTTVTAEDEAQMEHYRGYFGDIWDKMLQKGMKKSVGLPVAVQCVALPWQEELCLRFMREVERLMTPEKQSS

[6] = target: T3, purified rat MGL (Rattus norvegicus, UniProt Q8R431); assay: MGL activity assay; format: biochemical; details: tested at concentrations up to 100 μM (Figure S1)
T3 sequence (Q8R431 1-303): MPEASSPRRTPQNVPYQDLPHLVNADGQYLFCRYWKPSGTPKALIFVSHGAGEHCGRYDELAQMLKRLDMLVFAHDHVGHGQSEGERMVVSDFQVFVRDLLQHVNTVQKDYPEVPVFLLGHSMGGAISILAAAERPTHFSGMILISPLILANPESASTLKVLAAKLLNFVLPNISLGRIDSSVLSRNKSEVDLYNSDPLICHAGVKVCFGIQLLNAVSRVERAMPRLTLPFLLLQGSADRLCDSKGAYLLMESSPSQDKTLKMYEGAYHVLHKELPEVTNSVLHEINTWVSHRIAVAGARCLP

SMILES	IC50 [1]	Plasma half-life [2]	MLM Stab. half-life [3]	Kinetic sol. [4]	Higher potency on h-FAAH-1 with respect to r-FAAH [5]	Inhibition of MGL activity [6]
O=C(NC1CCCCC1)Oc1cccc(-c2ccccc2)c1 [Compound 1a, URB524, reference compound]	5.7 ± 1.2 nM	62 ± 19 min	<5 min	6 µM		
COc1cc(Cn2cc(COC(=O)NC3CCCCC3)nn2)cc(OC)c1 [Compound 27, [1-[(3,5-dimethoxyphenyl)methyl]triazol-4-yl]methyl N-cyclohexylcarbamate]	10.5 ± 2.9 nM		5 min	18 µM	3 fold	None of the compounds inhibited MGL activity
COc1cccc(Cn2cc(CNC(=O)OCc3cn(Cc4cccc(OC)c4)nn3)nn2)c1 [Compound 34b, [1-[(3-methoxyphenyl)methyl]triazol-4-yl]methyl N-[[1-[(3-methoxyphenyl)methyl]triazol-4-yl]methyl]carbamate]	3.9 ± 0.7 nM		6 min	174 µM		None of the compounds inhibited MGL activity
COc1ccc(Cn2cc(CNC(=O)OCc3cn(Cc4cccc(OC)c4)nn3)nn2)cc1 [Compound 40, [1-[(3-methoxyphenyl)methyl]triazol-4-yl]methyl N-[[1-[(4-methoxyphenyl)methyl]triazol-4-yl]methyl]carbamate]	5.8 ± 0.6 nM		8 min	152 µM		None of the compounds inhibited MGL activity

From PMC4384654 (ChemMedChem, 2014)
